Measurements from ChEMBL document CHEMBL1132257, “Apstatin analogue inhibitors of aminopeptidase P, a bradykinin-degrading enzyme” (J Med Chem, 1999).

Tests used:
[1] = Inhibition against Aminopeptidase P from Escherichia coli.
In short: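 Recombinant E. coli AP-P, preincubated with 0.73 mM MnCl2 (0.02 mM residual in assay). Hydrolysis of 0.5 mM Arg-Pro-Pro in 0.1 M Hepes pH 8.0 tracked by fluorescence of free arginine. IC50 by linear regression of rate vs log inhibitor concentration over 10 concentrations, triplicate each.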

[2] = Inhibition against Aminopeptidase P from bovine.; assay type: single protein
In short: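 Source was bovine lung membrane-bound enzyme purified to homogeneity. Substrate 0.5 mM Arg-Pro-Pro, 0.1 M Hepes pH 8.0, with fluorimetric detection of released arginine. IC50 by linear regression of rate vs log [inhibitor] (linear part), using 10 concentrations near a preliminary estimate, in triplicate.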

[3] = biological target: T1, Xaa-Pro aminopeptidase 1 (Homo sapiens, UniProt Q9NQW7); assay: Inhibition against cytosolic Aminopeptidase P from human heart.
T1 sequence (Q9NQW7 whole entry): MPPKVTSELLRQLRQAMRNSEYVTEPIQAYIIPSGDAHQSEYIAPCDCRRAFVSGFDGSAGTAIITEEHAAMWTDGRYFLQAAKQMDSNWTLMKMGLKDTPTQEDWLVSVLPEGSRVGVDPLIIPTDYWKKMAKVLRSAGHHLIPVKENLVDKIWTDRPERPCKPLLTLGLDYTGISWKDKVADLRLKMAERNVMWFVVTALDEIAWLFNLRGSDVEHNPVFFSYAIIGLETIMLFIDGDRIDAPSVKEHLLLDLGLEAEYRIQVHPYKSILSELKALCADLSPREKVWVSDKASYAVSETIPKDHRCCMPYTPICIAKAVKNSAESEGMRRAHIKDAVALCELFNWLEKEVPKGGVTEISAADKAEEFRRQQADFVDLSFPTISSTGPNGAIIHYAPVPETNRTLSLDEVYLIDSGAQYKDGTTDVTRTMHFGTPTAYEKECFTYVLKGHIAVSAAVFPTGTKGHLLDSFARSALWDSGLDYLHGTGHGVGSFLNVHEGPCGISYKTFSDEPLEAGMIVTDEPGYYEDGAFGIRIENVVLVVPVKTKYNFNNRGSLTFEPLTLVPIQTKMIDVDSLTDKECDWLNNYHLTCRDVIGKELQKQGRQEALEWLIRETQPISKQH
In short: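 Human heart homogenate in 0.1 M potassium phosphate pH 6.8: the 40000g supernatant, or enzyme partly purified on TNB-thiol agarose with dithiothreitol elution and exchange into Hepes. Assayed with 0.5 mM Arg-Pro-Pro, 0.1 M Hepes pH 8.0; arginine measured by fluorescence. IC50 by linear regression, 10 concentrations in triplicate.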

[4] = biological target: Xaa-Pro aminopeptidase 2 (Homo sapiens, UniProt O43895); assay: Inhibition against membrane bound human aminopeptidase P
Chain of Xaa-Pro aminopeptidase 2 (Homo sapiens, UniProt O43895) (O43895 whole entry): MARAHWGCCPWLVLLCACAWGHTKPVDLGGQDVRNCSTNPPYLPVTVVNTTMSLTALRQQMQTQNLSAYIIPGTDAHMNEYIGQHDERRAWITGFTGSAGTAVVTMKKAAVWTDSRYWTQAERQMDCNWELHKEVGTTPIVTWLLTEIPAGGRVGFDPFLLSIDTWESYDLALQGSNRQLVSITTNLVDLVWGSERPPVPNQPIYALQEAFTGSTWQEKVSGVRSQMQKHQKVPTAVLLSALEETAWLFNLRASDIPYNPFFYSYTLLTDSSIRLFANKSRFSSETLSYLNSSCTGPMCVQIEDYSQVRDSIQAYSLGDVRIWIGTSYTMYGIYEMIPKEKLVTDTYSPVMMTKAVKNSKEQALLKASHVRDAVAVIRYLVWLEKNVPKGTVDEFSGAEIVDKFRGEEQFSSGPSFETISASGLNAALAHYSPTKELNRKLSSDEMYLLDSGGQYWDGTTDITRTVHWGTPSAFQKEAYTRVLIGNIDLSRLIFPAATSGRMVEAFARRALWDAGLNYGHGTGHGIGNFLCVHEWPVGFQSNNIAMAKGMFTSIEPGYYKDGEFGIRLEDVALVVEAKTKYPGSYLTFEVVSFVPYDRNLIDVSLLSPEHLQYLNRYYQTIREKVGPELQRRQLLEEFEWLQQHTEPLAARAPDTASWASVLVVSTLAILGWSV
In short: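 Partially purified membrane-bound AP-P from human or cynomolgus lung, released from microsomes by phosphatidylinositol-specific phospholipase C and then centrifuged. Triplicate rates at 10 inhibitor levels; IC50 by linear regression of the linear part of the rate vs log concentration plot.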

[5] = biological target: T2, Xaa-Pro aminopeptidase 2 (Rattus norvegicus, UniProt Q99MA2); assay: Activity against membrane bound rat aminopeptidase P
T2 sequence (Q99MA2 whole entry): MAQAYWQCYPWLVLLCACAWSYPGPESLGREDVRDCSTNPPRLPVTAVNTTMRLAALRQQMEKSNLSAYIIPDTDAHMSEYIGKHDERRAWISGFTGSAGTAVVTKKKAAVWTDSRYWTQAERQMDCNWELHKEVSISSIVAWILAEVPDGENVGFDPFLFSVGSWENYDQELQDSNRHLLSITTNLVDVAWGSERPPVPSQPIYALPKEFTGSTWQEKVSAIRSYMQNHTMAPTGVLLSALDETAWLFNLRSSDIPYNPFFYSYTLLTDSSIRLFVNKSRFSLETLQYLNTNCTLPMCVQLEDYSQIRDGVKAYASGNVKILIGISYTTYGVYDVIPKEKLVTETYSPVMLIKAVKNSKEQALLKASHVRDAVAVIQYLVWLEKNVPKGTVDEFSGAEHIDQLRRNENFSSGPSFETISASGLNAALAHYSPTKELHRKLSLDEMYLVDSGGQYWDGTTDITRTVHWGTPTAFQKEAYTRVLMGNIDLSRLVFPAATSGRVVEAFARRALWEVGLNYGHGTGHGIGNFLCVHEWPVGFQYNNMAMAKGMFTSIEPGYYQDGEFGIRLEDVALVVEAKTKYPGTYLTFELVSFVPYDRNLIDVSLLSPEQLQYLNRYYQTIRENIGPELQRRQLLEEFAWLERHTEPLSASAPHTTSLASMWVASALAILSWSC
In short: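 Membrane-bound AP-P purified to homogeneity from rat lung; 0.5 mM Arg-Pro-Pro substrate in 0.1 M Hepes, pH 8.0; free arginine release read by fluorescence. IC50 from 10 inhibitor concentrations around an approximate value, each in triplicate, by linear regression of the linear portion of rate vs log inhibitor concentration.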

[6] = biological target: T1, Xaa-Pro aminopeptidase 1; assay: Inhibition against Aminopeptidase P from human platelets.
In short: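 Enzyme from human platelets: washed in PBS with prostacyclin, freeze-thawed, sonicated; the 43000g 2 h supernatant was used. Substrate 0.5 mM Arg-Pro-Pro, 0.1 M Hepes pH 8.0, fluorimetric arginine read-out. IC50 from triplicate rates at 10 concentrations, by linear regression of rate vs log concentration.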

| IC50 [1] | IC50 [2] | IC50 [3] | IC50 [4] | IC50 [5] | IC50 [6] | Structure (SMILES) |
| --- | --- | --- | --- | --- | --- | --- |
| 130 µM | 50 µM | > 3000 µM |  |  |  | C[C@H](NC(=O)[C@@H]1CCCN1C(=O)C1CCCCC1C(=O)NO)C(N)=O (stereo in doubt; 14) |
| > 3000 µM | 300 µM | 53 µM | 390 µM | 150 µM |  | C[C@H](NC(=O)[C@@H]1CCCN1C(=O)C1CCCC1S)C(N)=O (stereo in doubt; 13) |
| 9 µM | 9.4 µM | 21 µM |  |  | 18 µM | C[C@H](NC(=O)[C@@H]1CCCN1C(=O)[C@@H]1CCCN1C(=O)[C@@H](O)[C@H](N)Cc1ccccc1)C(N)=O |
|  | 10 µM | 6.3 µM | 29 µM | 3.4 µM |  | C[C@H](NC(=O)[C@@H]1CCCN1C(=O)C1CCCC1S)C(N)=O (stereo in doubt; 12) |
| 2000 µM | > 5000 µM | > 5000 µM |  |  |  | C[C@H](NC(=O)[C@@H]1CCCN1C(=O)C1CCCCC1C(=O)NO)C(N)=O (stereo in doubt; 16) |
| 160 µM | > 2000 µM | > 2000 µM |  |  | > 2000 µM | C[C@H](NC(=O)[C@@H]1CCCN1C(=O)[C@@H]1C[C@@H](O)CN1C(=O)[C@@H](O)[C@H](N)Cc1ccccc1)C(N)=O |
| 16 µM | 1300 µM | 45 µM |  |  | 250 µM | NC(=O)[C@@H]1CCCN1C(=O)[C@@H]1CCCN1C(=O)[C@@H](O)[C@H](N)Cc1ccccc1 |
| 41 µM | 34 µM | 82 µM |  |  |  | C[C@H](NC(=O)[C@@H]1CCCN1C(=O)[C@@H]1CSCN1C(=O)[C@@H](O)[C@H](N)Cc1ccccc1)C(N)=O |
| > 2000 µM | > 500 µM | > 2000 µM |  |  |  | C[C@H](NC(=O)[C@@H]1CCCN1C(=O)C1CCCCC1C(=O)NO)C(N)=O (stereo in doubt; 15) |
